Laboratory results from publication PMC5575927 (ACS chemical biology, 2017).
Where a SMILES comes first, the peptide text is derived from it. The star is where a group is joined. AMC = Cc1cc(=O)oc2cc(N*)ccc12; Boc = CC(C)(C)OC(=O)*

Assays:
PmC11 [1] = experiment: E64 inhibition of PmC11 proteolytic activity; format: biochemical, Parabacteroides merdae; conditions: 4-fold excess of E64; Figure S5B
clostripain = conditions: rather than covalently modifying the catalytic cysteine; ref [38],[39]; cited from earlier work
PmC11 [2] = experiment: Michaelis-Menten kinetics of fluorogenic AMC substrate hydrolysis; format: biochemical, Parabacteroides merdae; conditions: 25 nM PmC11; PBS (pH 7.4), 5 mM DTT, 0.1 mM EDTA, 1 mM CaCl2, 0.1% CHAPS; 25 °C
Outline: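 Recombinant His6-tagged WT PmC11 was expressed in E. coli, self-matured, and purified by Ni-NTA and anion exchange. Reactions were started by adding Ac-VLTK-AMC at 400 pM to 400 μM. Fluorescence (excitation 355 nm, emission 460 nm) was read every 20 s for 25 min. KM and kcat were obtained by Michaelis-Menten fitting of hydrolysis rates.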

PmC11 [3] = molecular target: PmC11 (Parabacteroides merdae, UniProt A0A9Q4WVB1); format: biochemical
Outline: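 Recombinant His6-tagged WT PmC11 was expressed in E. coli BL21DE3pLysS, self-matured during expression, and purified by Ni-NTA then anion exchange. Test compound was applied at decreasing amounts from 5 μM to 10 nM during the 30 min preincubation. IC50 was derived from the rate of substrate hydrolysis measured after substrate addition.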

PmC11 [4] = conditions: ref [16]; cited from earlier work

## CC(C)C[C@H](NC(=O)[C@H]1O[C@@H]1C(=O)O)C(=O)NCCCCN=C(N)N (relative stereo) [E64, L-trans-Epoxysuccinyl-leucylamido(4-guanidino)butane]
PmC11 [1]
  loss of proteolytic activity: 30%
clostripain
  manner of clostripain inhibition (in words): reversible competitive

## CC(=O)N[C@H](C(=O)N[C@@H](CC(C)C)C(=O)N[C@H](C(=O)N[C@@H](CCCCN)C(=O)Nc1ccc2c(C)cc(=O)oc2c1)[C@@H](C)O)C(C)C [Ac-VLTK-AMC] (Ac-VLTK-{AMC})
PmC11 [2]
  kcat/KM (catalytic efficiency): 1.6 x 10^5 s^−1M^−1

## CC(=O)N[C@H](C(=O)N[C@@H](CC(C)C)C(=O)N[C@H](C(=O)N[C@@H](CCCCN)C(=O)COC(=O)c1c(C)cccc1C)[C@@H](C)O)C(C)C [Ac-VLTK-AOMK, acetyl-Val-Leu-Thr-Lys acyloxymethyl ketone (2,6-dimethylbenzoic acid-derived acyloxy leaving group)]
PmC11 [3]
  IC50: < 25 nM

## Cc1cc(=O)oc2cc(NC(=O)C(CCCN=C(N)N)NC(=O)c3ccccc3)ccc12.Cl (stereo not shown) [Bz-Arg-AMC]
PmC11 [4]
  hydrolysis by PmC11 (in words): hydrolyze

## Boc-Val-Leu-Lys-{AMC}
PmC11 [4]
  hydrolysis by PmC11 (in words): hydrolyze

## Z-Gly-Gly-Arg-AMC
PmC11 [4]
  hydrolysis by PmC11 (in words): hydrolyze
